Experimental data of several laboratories.
Each line is one published result; the experiments were not run side by side.
CYP2D6: Cytochrome P450 2D6 (CYP2D6, Homo sapiens, UniProt P10635)
gag-pol integrase: Gag-Pol polyprotein, integrase (gag-pol, Human immunodeficiency virus 1, UniProt P12497)
PPARA: Peroxisome proliferator-activated receptor alpha (PPARA, Homo sapiens, UniProt Q07869)
Tumor necrosis factor receptor superfamily member 9: Tumor necrosis factor receptor superfamily member 9 (Homo sapiens, UniProt Q07011)
Drd2: D(2) dopamine receptor (Drd2, Rattus norvegicus, UniProt P61169)

Structure (SMILES) | target | assay | system | conditions | measurement | value
Cc1c(C2(c3ccc(C(F)(F)F)nc3)CC2)c[nH]c1C(=O)NC(C)c1c[nH]cn1 (stereo not shown) | CYP2D6 | enzyme activity, inhibitor | human, liver microsomes |  | IC50 | 320 nM
O=C(O)[C@H](Cc1ccc2ccccc2c1)NC(=O)C1(c2ccc3ccccc3c2)CCN(CCC(F)(F)F)CC1 | gag-pol integrase | enzyme activity, inhibitor, TR-FRET |  |  | IC50 | 180000 nM
O=C(O)C(F)(OC(F)(F)C(F)(F)C(F)(F)F)C(F)(F)F (stereo not shown) | PPARA | reporter gene, agonist, luciferase |  |  | EC50 | 2100 nM
O=C(O)c1cc[c]([Hg][Cl])cc1 | Beta-lactamase TEM (bla, Escherichia coli, UniProt P62593) | enzyme activity, inhibitor |  |  | IC50 | > 30000 nM
CCCC[C@@H]1NC(=O)[C@H](Cc2ccc(O)cc2)NC(=O)[C@@H]2CCCN2C(=O)[C@H](CC(=O)O)NC(=O)[C@H](C)NC(=O)[C@H](Cc2ccccc2)NC(=O)[C@@H]2CSCCC(=O)N3CN(CN(C3)C(=O)CCSC[C@@H](C(=O)N[C@@H](C)C(N)=O)NC1=O)C(=O)CCSC[C@H](NC(C)=O)C(=O)N[C@@H](CC(C)(C)C)C(=O)N1CCC[C@H]1C(=O)N[C@@H](CCC(=O)O)C(=O)N[C@H](CCCCNC(=O)CCc1cn(CCOCCOCCOCCOCCOCCC(=O)N[C@H]3CSCCC(=O)N4CN5CN(C4)C(=O)CCSC[C@H](NC(=O)[C@@H](CCC(=O)O)NC(=O)[C@H](Cc4cccc6ccccc46)NC(=O)[C@@H]4CCCN4C3=O)C(=O)N[C@@H](CC(C)C)C(=O)N[C@@H](CCCCNC(=N)N)C(=O)N[C@@H](CC(=O)O)C(=O)N[C@@H](Cc3c[nH]c4ccccc34)C(=O)N[C@@H](CO)C(=O)N[C@@H]([C@@H](C)O)C(=O)N3CCC[C@H]3C(=O)N3C[C@H](O)C[C@H]3C(=O)N[C@@H](Cc3c[nH]c4ccccc34)C(=O)N[C@H](C(N)=O)CSCCC5=O)nn1)C(=O)N1CCC[C@H]1C(=O)N[C@@H](Cc1ccc(O)cc1)C(=O)N2 | Tumor necrosis factor receptor superfamily member 9 | binding, SPR |  |  | Kd | 8.4 nM
Cc1cc(SCc2sc(-c3ccc(C(F)(F)F)c(F)c3)nc2C)ccc1OCC(=O)O | PPARA | reporter gene, antagonist, luciferase |  |  | IC50 | 37400 nM
CCCC[C@@H]1NC(=O)[C@H](Cc2ccc(O)cc2)NC(=O)[C@@H]2CCCN2C(=O)[C@H](CC(=O)O)NC(=O)[C@H](C)NC(=O)[C@H](Cc2ccccc2)NC(=O)[C@@H]2CSCCC(=O)N3CN(CN(C3)C(=O)CCSC[C@@H](C(=O)N[C@@H](CNC(=O)CCOCCOCCOCCOCCOCCn3cc(CCC(=O)N[C@H]4CSCCC(=O)N5CN6CN(C5)C(=O)CCSC[C@H](NC(=O)[C@@H](CC(=O)O)NC(=O)[C@H](Cc5cccc7ccccc57)NC(=O)[C@@H]5CCCN5C4=O)C(=O)N[C@@H](CCSC)C(=O)N[C@@H](CCCCNC(=N)N)C(=O)N[C@@H](CC(=O)O)C(=O)N[C@@H](Cc4c[nH]c5ccccc45)C(=O)N[C@@H](CO)C(=O)N[C@@H]([C@@H](C)O)C(=O)N4CCC[C@H]4C(=O)N4C[C@H](O)C[C@H]4C(=O)N[C@@H](Cc4c[nH]c5ccccc45)C(=O)N[C@H](C(N)=O)CSCCC6=O)nn3)C(N)=O)NC1=O)C(=O)CCSC[C@H](NC(C)=O)C(=O)N[C@@H](CC(C)(C)C)C(=O)N1CCC[C@H]1C(=O)N[C@@H](CCC(=O)O)C(=O)N[C@H](C)C(=O)N1CCC[C@H]1C(=O)N[C@@H](Cc1ccc(O)cc1)C(=O)N2 | Tumor necrosis factor receptor superfamily member 9 | binding, SPR |  |  | Kd | 3.4 nM
CC(C)C[C@H](NC(=O)[C@H](Cc1ccccc1)NC(=O)[C@H](Cc1ccc(O)cc1)NC(=O)CNC(=O)[C@H](CCCCN)NC(=O)[C@H](CO)NC(=O)[C@H](CCC(N)=O)NC(=O)CNC(=O)[C@@H](NC(=O)[C@H](CO)NC(=O)[C@@H]1CCCN1C(=O)[C@H](CO)NC(=O)[C@H](CCC(N)=O)NC(=O)[C@H](Cc1ccc(O)cc1)NC(=O)[C@H](CCC(=O)O)NC(=O)[C@H](C)NC(=O)[C@H](CCCCN)NC(=O)[C@@H](N)Cc1ccccc1)C(C)C)C(=O)N[C@@H](Cc1ccccc1)C(=O)N[C@@H](CCCNC(=N)N)C(=O)N1CCC[C@H]1C(=O)N[C@@H](CCCNC(=N)N)C(=O)N[C@@H](CC(N)=O)C(N)=O | Neuromedin-U receptor 2 (NMUR2, Homo sapiens, UniProt Q9GZQ4) | inositol phosphate, agonist |  |  | EC50 | 0.24 nM
O=S(=O)(O)C(F)(F)C(F)(F)C(F)(F)C(F)(F)C(F)(F)C(F)(F)F | PPARA | reporter gene, agonist, luciferase |  |  | EC50 | 61000 nM
[Cd+2] | Protein phosphatase 1A (PPM1A, Homo sapiens, UniProt P35813, D239A) | enzyme activity, inhibitor, absorbance |  | pH 8 | Ki | 5220 nM
CC(C)C[C@H](NC(=O)[C@H](CCCCN)NC(=O)[C@@H]1CCCN1C(=O)[C@@H](N)CCCNC(=N)N)C(=O)N[C@@H](CCCCN)C(=O)O | Alpha-1B adrenergic receptor (ADRA1B, Homo sapiens, UniProt P35368) | cell-free assay, radioligand |  |  | Ki | 2900 nM
O=C(O)[C@H](Cc1ccccc1)NC(=O)C1(c2ccc3ccccc3c2)CCN(Cc2ccccc2)CC1 | gag-pol integrase | enzyme activity, inhibitor, TR-FRET |  |  | IC50 | 353000 nM
O=S(=O)(O)C(F)(F)C(F)(F)C(F)(F)C(F)(F)C(F)(F)C(F)(F)C(F)(F)C(F)(F)F | PPARA | reporter gene, agonist, luciferase |  |  | EC50 | 24000 nM
Cc1c(C2(c3ccc(C(F)(F)F)nc3)CC2)c[nH]c1C(=O)NC(C)c1nc[nH]n1 (stereo not shown) | CYP2D6 | enzyme activity, inhibitor | human, liver microsomes |  | IC50 | 17000 nM
CCCC[C@@H]1NC(=O)[C@H](Cc2ccc(O)cc2)NC(=O)[C@@H]2CCCN2C(=O)[C@H](CC(=O)O)NC(=O)[C@H](C)NC(=O)[C@H](Cc2ccccc2)NC(=O)[C@@H]2CSCCC(=O)N3CN(CN(C3)C(=O)CCSC[C@@H](C(=O)N[C@@H](C)C(N)=O)NC1=O)C(=O)CCSC[C@H](NC(C)=O)C(=O)N[C@@H](CC(C)(C)C)C(=O)N1CCC[C@H]1C(=O)N[C@@H](CCC(=O)O)C(=O)N[C@H](CCCCNC(=O)CCc1cn(CCOCCOCCOCCOCCOCCC(=O)NCCCC[C@H]3NC(=O)[C@H](Cc4cccc5ccccc45)NC(=O)[C@@H]4CCCN4C(=O)CCSCCC(=O)N4CN5CN(C4)C(=O)CCSC[C@H](NC3=O)C(=O)N[C@@H](CCSC)C(=O)N[C@@H](CCCCNC(=N)N)C(=O)N[C@@H](CC(=O)O)C(=O)N[C@@H](Cc3c[nH]c4ccccc34)C(=O)N[C@@H](CO)C(=O)N[C@@H]([C@@H](C)O)C(=O)N3CCC[C@H]3C(=O)N3C[C@H](O)C[C@H]3C(=O)N[C@@H](Cc3c[nH]c4ccccc34)C(=O)N[C@H](C(N)=O)CSCCC5=O)nn1)C(=O)N1CCC[C@H]1C(=O)N[C@@H](Cc1ccc(O)cc1)C(=O)N2 | Tumor necrosis factor receptor superfamily member 9 | binding, SPR |  |  | Kd | 3.2 nM
c1ccc(-c2c[nH]c3ncnc(N4CCOCC4)c23)cc1 | Serine/threonine-protein kinase 4 (STK4, Homo sapiens, UniProt Q13043) | enzyme activity, inhibitor, ADP detection |  |  | IC50 | 35 nM
O=C(O)[C@H](Cc1ccccc1)NC(=O)C1(c2ccc(-c3ccccc3)cc2)CCN(CCC(F)(F)F)CC1 | gag-pol integrase | enzyme activity, inhibitor, TR-FRET |  |  | IC50 | 263000 nM
O=C(Cc1ccccc1)N[C@H](C(=O)O)[C@@H]1N=C(C(=O)O)C(CSC(C(=O)O)c2ccccc2)CS1 (stereo partly shown) | Metallo-beta-lactamase VIM-2 (VIM-2, Escherichia coli, UniProt Q5U7L7) | enzyme activity, inhibitor, absorbance |  |  | IC50 | 65600 nM
CC(C)Oc1cccnc1N(C)C1CCN(Cc2ccc(I)cc2)CC1 | Drd2 | ligand displacement, radioligand |  | cell membranes | Ki | 85 nM
CCCC[C@@H]1NC(=O)[C@H](Cc2ccc(O)cc2)NC(=O)[C@@H]2CCCN2C(=O)[C@H](CC(=O)O)NC(=O)[C@H](C)NC(=O)[C@H](Cc2ccccc2)NC(=O)[C@@H]2CSCCC(=O)N3CN(CN(C3)C(=O)CCSC[C@@H](C(=O)N[C@@H](C)C(N)=O)NC1=O)C(=O)CCSC[C@H](NC(C)=O)C(=O)N[C@@H](CC(C)(C)C)C(=O)N1CCC[C@H]1C(=O)N[C@@H](CCC(=O)O)C(=O)N[C@H](CCCCNC(=O)CCc1cn(CCOCCOCCOCCOCCOCCC(=O)NCCCC[C@H]3NC(=O)[C@H](Cc4cccc5ccccc45)NC(=O)[C@@H]4CCCN4C(=O)[C@@H](NC(C)=O)CSCCC(=O)N4CN5CN(C4)C(=O)CCSC[C@H](NC3=O)C(=O)N[C@@H](CCSC)C(=O)N[C@@H](CCCCNC(=N)N)C(=O)N[C@@H](Cc3c[nH]cn3)C(=O)N[C@@H](Cc3c[nH]c4ccccc34)C(=O)N[C@@H](CO)C(=O)N[C@@H]([C@@H](C)O)C(=O)N3CCC[C@H]3C(=O)N3C[C@H](O)C[C@H]3C(=O)N[C@@H](Cc3c[nH]c4ccccc34)C(=O)N[C@H](C(N)=O)CSCCC5=O)nn1)C(=O)N1CCC[C@H]1C(=O)N[C@@H](Cc1ccc(O)cc1)C(=O)N2 | Tumor necrosis factor receptor superfamily member 9 | binding, SPR |  |  | Kd | 3.2 nM
c1ccc(-c2ncc(CN3CCN(c4ncccn4)CC3)[nH]2)cc1 | Drd2 | ligand displacement, radioligand |  | cell membranes | Ki | 817 nM
CC(=O)N[C@@H](CC(C)C)C(=O)N[C@@H](CC(C)C)C(=O)N[C@@H](CC(C)C)C(=O)N[C@@H](CCCN=C(N)N)C(=O)N[C@H](C(=O)N[C@@H](CCCCN)C(=O)N[C@@H](CCCN=C(N)N)C(N)=O)C(C)C | Proprotein convertase subtilisin/kexin type 7 (Homo sapiens, UniProt Q16549) | enzyme activity, inhibitor |  |  | Ki | 1520 nM
